The term IC50 denotes the concentration that inhibits the measured activity by half. Usually EC50 stands for the concentration needed to bring the measured effect to its halfway point.

Activity calls are given as the source filed them. The rule behind the calls is not given here.

Data on one molecule can be found in ChEMBL document CHEMBL4024789, “Neutral Porphyrin Derivative Exerts Anticancer Activity by Targeting Cellular Topoisomerase I (Top1) and Promotes Apoptotic Cell Death without Stabilizing Top1-DNA Cleavage Complexes” (J Med Chem, 2018).

Assay [1] has as its target T1, DNA topoisomerase 1 (Homo sapiens) (UniProt P11387).
T1 sequence (whole entry): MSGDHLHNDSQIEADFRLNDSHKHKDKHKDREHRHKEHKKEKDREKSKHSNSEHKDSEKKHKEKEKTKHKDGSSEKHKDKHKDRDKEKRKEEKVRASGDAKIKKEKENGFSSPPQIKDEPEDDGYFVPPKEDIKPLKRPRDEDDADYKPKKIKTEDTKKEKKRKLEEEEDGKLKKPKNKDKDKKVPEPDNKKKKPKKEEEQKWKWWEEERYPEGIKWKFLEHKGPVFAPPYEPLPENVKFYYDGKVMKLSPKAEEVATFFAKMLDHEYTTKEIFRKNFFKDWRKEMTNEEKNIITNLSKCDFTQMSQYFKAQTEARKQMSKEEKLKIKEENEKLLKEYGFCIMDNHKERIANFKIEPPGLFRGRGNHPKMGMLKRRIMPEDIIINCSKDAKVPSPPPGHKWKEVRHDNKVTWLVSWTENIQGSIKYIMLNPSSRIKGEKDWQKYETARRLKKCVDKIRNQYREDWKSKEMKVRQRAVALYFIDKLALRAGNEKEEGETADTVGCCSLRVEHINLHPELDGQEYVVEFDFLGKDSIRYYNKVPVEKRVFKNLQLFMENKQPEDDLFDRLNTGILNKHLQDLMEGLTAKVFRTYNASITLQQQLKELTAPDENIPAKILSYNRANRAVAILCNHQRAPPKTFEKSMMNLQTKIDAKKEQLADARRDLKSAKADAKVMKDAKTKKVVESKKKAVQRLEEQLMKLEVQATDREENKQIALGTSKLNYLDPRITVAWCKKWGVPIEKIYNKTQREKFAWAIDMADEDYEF
As to the kind of experiment: Induction of proteasome-mediated topoisomerase-1 degradation in human MCF7 cells at 10 uM by Western blot method. It counts as cell-based. The conditions noted are these: TDE = time-dependent effect. Put shortly: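 Whole-cell extracts of MCF7 cells treated with 10 μM for the indicated times, or preincubated with MG132 (100 nM) for 4 h before 12 h compound exposure. Top1 detected by Western blot with mouse monoclonal anti-Top1 (C21).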
On the technique in general: A western blot detects proteins with antibodies after separation by electrophoresis.

The test system of assay [2] is MEF. As to the kind of experiment: Cytotoxicity against TDP1-/- MEF assessed as reduction in cell viability by MTT assay. Type of assay: cell-based. The conditions noted are these: Mus musculus. Put shortly:
(§1)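 Survival of each cell line measured across a range of compound concentrations. Percent inhibition of viability at each concentration calculated against untreated control and IC50 estimated. MEFs were TDP1+/+ and TDP1–/– primary cells. Mean ± SD of at least three experiments in duplicate.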
In general terms: Tetrazolium dyes change colour on reduction, which living cells bring about.

Assay [3] concerns the target T1, DNA topoisomerase 1 (Homo sapiens). Nature of the assay: Inhibition of topoisomerase-1 in human MCF7 whole cell extracts at 0.25 to 5 uM using supercoiled pBS SK(+) DNA as substrate after 15 mins by ethidium bromide staining based agarose gel electrophoresis method. Put shortly: (§2)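 Ex vivo relaxation assay with MCF7 whole-cell lysate as the Top1 source and supercoiled pBS (SK+) DNA. Compound either preincubated with lysate for 5 min before DNA, or added simultaneously; then 37 °C for 15 min. CPT control at 5 μM. Read on agarose gel; mean ± SD, n=3.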

A short description of assay [4]: Cytotoxicity against human NIH:OVCAR3 cells assessed as reduction in cell viability by MTT assay. It counts as functional, cell-based. The following applies: OVCAR-3. Put shortly:
as §1

The target in assay [5] is T1, DNA topoisomerase 1 (Homo sapiens). Nature of the assay: Inhibition of CPT-induced recombinant human topoisomerase1-supercoiled pBS SK(+) DNA cleavage complex after 30 mins using topoisomerase1 expressed in baculovirus infected sf9 cells by ethidium bromide staining based agarose gel electrophoresis method. In a few lines:
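Plasmid cleavage assay: 50 fmol supercoiled pBS (SK+) with 100 fmol recombinant Top1 plus compound or CPT, or Top1 with CPT before compound addition, at 37 °C for 30 min. Nicked (form II) and supercoiled (form I) DNA resolved by gel.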

For assay [6] the target is unchanged. As to the kind of experiment: Inhibition of topoisomerase-1 in human MCF7 whole cell extracts at 0.25 to 5 uM using supercoiled pBS SK(+) DNA as substrate preincubated for 5 mins followed by substrate addition measured after 15 mins by ethidium bromide staining based agarose gel electrophoresis method. In a few lines: as §2
Assay [7] relates to MCF7. Nature of the assay: Cytotoxicity against human MCF7 cells transfected with Top1 SiRNA assessed as reduction in cell viability by MTT assay. Type of assay: functional, cell-based. In a few lines: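 MCF7 cells transfected with Top1 or control siRNA for 72 h; knockdown confirmed by Western blot with actin as loading control. Percent survival then plotted against compound concentration.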

Assay [8] has as its system MCF7. Nature of the assay: Cytotoxicity against human MCF7 cells assessed as reduction in cell viability up to 10 uM in presence of CPT by MTT assay. Type of assay: functional, cell-based. In a few lines: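 MCF7 cells pretreated with CPT (5 μM) for 12 h, then compound added at a range of concentrations. Viability inhibition calculated relative to control and IC50 estimated. Mean ± SD, at least three experiments in duplicate.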

Assay [9] relates to HEK293. Nature of the assay: Cytotoxicity against HEK293 cells assessed as reduction in cell viability by MTT assay. The following applies: Homo sapiens. Type of assay: cell-based. In a few lines: as §1
The target in assay [10] is T1, DNA topoisomerase 1 (Homo sapiens). As to the kind of experiment: Ratio of EC50 for recombinant human topoisomerase-1 expressed in baculovirus infected sf9 cells simultaneously incubated with substrate to EC50 for recombinant human topoisomerase-1 expressed in baculovirus infected sf9 cells preincubated for 5 mins followed by substrate addition. Put shortly:
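Recombinant human Top1 purified from baculovirus-infected Sf-9 cells; 30 fmol enzyme with 90 fmol supercoiled pBS (SK+) DNA (3:1 molar ratio) in relaxation buffer. Compound either preincubated with enzyme 5 min before DNA, or added simultaneously; then 37 °C, 15 min. Relaxation on 1% agarose; % inhibition quantified, EC50 from three experiments (mean ± SD).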

The target is the same in assay [11]. Nature of the assay: Inhibition of recombinant human EGFP-tagged topoisomerase-1- DNA cleavage complex formation at 20 uM after 10 mins by FRAP assay. In a few lines:
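FRAP in living MCF7 cells transiently expressing EGFP-human Top1, 37 °C chamber. Treatment was CPT 5 μM or compound 20 μM for 10 min, or CPT for 10 min then compound for 10 min. A subnuclear spot was bleached for 30 ms at 488 nm; curves normalized to the prebleach signal.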

Assay [12] shares this target. As to the kind of experiment: Reversible inhibition of recombinant human topoisomerase-1 expressed in baculovirus infected sf9 cells at 1 uM using supercoiled pBS SK(+) DNA as substrate preincubated for 5 mins followed by substrate addition and subsequent 40 fold compound dilution measured after 15 mins by ethidium bromide staining based agarose gel electrophoresis method. Put shortly: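 Recombinant Top1 (100 fmol) preincubated with 1 μM compound for 5 min at 37 °C in relaxation buffer. Mixture diluted 5-, 10-, 20- or 40-fold (final 0.2–0.025 μM), then 50 fmol pBS (SK+) DNA added and incubated 15 min at 37 °C. Three repeats performed.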

Assay [13] deals with T2, DNA topoisomerase 1 (Homo sapiens, UniProt P11387).
T2 sequence (P11387 whole entry): T1 sequence (whole entry)
Nature of the assay: Inhibition of recombinant human topoisomerase-1 expressed in baculovirus infected sf9 cells using supercoiled pBS SK(+) DNA as substrate preincubated for 5 mins followed by substrate addition measured after 15 mins by ethidium bromide staining based agarose gel electrophoresis method. In a few lines: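 Relaxation assay: 90 fmol supercoiled pBS (SK+) DNA with 30 fmol recombinant Top1 (Sf-9/baculovirus). Compound either preincubated with Top1 for 5 min before DNA addition, or added simultaneously with DNA; then 37 °C for 15 min. Vehicle 2% DMSO. Read on 1% agarose gel. EC50 from mean ± SD of three experiments.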

Turning to `CN(C)c1ccc(-c2c3nc(c(-c4ccc(N(C)C)cc4)c4ccc([nH]4)c(-c4ccc(C(=O)O)cc4)c4nc(c(-c5ccc(C(=O)O)cc5)c5ccc2[nH]5)C=C4)C=C3)cc1`, in assay [1], the Activity result is “Tde”. Further, the IC50 is more than 10 µM in assay [2], 5.19 µM in assay [4], 8.15 µM in [7] and more than 10 µM in assay [9]. The inhibition entry in assay [3], in [6], in [11] and in [12] was “Active” each time. Moreover, the inhibition result in assay [5] is “Dose-dependent effect”. In [8], the result was inactive. Besides, the Ratio EC50 in [10] lay within 4 to 5. In addition, in assay [13], the EC50 was found to be 0.381 µM.
